Experimental data taken from ChEMBL document CHEMBL4145684 (J Med Chem, 2018).
Active and inactive are the calls of the source. The rule behind the calls is not given here.

What was measured:
[1] = target: T1, Estrogen receptor (Homo sapiens, UniProt P03372); assay: Induction of ERalpha degradation in human MCF7 cells in phenol red free RPMI medium containing 5% charcoal dextran-treated FBS incubated for 4 hrs by SP1 and anti-ER rabbit monocolnal antibody based in-cell Western assay
T1 sequence (P03372 whole entry): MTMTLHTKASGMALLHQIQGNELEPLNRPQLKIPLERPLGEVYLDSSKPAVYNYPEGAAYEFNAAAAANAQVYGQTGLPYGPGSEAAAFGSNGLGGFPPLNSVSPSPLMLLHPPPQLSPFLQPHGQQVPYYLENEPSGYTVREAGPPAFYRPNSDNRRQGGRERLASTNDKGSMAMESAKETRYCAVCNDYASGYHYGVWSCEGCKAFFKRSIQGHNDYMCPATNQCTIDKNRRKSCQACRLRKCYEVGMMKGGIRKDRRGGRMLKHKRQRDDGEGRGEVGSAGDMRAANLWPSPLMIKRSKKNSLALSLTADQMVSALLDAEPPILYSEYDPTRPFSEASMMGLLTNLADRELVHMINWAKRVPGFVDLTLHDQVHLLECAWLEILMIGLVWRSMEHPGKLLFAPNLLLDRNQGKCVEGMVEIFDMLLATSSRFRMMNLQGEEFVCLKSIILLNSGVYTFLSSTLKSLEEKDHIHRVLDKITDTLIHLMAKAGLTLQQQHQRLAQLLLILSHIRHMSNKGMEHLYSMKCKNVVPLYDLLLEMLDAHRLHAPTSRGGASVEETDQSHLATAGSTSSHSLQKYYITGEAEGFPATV

[2] = tested on: MCF7; assay: Antiproliferative activity against human MCF7 cells assessed as reduction in cell proliferation in RPMI containing 10% FBS incubated for 5 days by Cell-titer-Glo assay; assay type: functional, cell-based; settings: MCF7, 120 h
Procedure, shortened: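 MCF-7 cells, 640/well in RPMI with 10% FBS and 20 mM HEPES, adhered overnight; 10-point 1:5 dilution series (10–0.000005 µM final) for 5 days. CellTiter-Glo luminescence, cell-free medium background subtracted, percent viability vs untreated cells; n ≥ 3.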

[3] = AUC in mouse at 10 mg/kg, po; assay type: ADME, organism-based; settings: in vivo
Procedure, shortened: (§1)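 Mouse or rat PK: single intravenous dose 3 mg/kg or oral dose 10 mg/kg, vehicle PEG400/PVP/Tween 80/0.5% CMC in water (9:0.5:0.5:90).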

[4] = tested on: Rattus norvegicus; assay: Reduction in uterine wet weight in ethynyl estradiol-stimulated CD-IGS rat at 1 mg/kg, po dosed daily for 3 days by gavage followed 15 mins later by 0.1 mg/kg, po ethynyl estradiol and measured 24 hrs after last dose by immature rat uterine wet weight assay; assay type: functional
Procedure, shortened: (§2)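 Female immature CD-IGS rats, 21 days old on arrival; oral gavage of vehicle or compound daily for 3 days, ethynyl estradiol 0.1 mg/kg orally 15 min after each dose. Day 4, 24 h post-dose, plasma taken, then uterus removed and weighed. Reduction = 100 x (VehicleEE – Cpd)/(VehicleEE – Vehicle).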

[5] = Clearance in Sprague-Dawley rat at 1 mg/kg, iv; assay type: ADME, organism-based; settings: in vivo
[6] = Oral bioavailability in Sprague-Dawley rat at 2 mg/kg; assay type: ADME, organism-based; settings: in vivo
[7] = target: T1, Estrogen receptor; assay: Binding affinity to ERalpha (unknown origin)
[8] = tested on: Rattus norvegicus; assay: Reduction in uterine wet weight in ethynyl estradiol-stimulated CD-IGS rat at 10 mg/kg, po dosed daily for 3 days by gavage followed 15 mins later by 0.1 mg/kg, po ethynyl estradiol and measured 24 hrs after last dose by immature rat uterine wet weight assay; assay type: functional; procedure, shortened: as §2
[9] = tested on: Rattus norvegicus; assay: In-vivo inverse agonist activity at ERalpha in CD-IGS rat assessed as reduction in uterine wet weight at 10 mg/kg, po dosed daily for 3 days by gavage and measured 24 hrs after last dose by immature rat uterine wet weight assay relative to basal level; assay type: functional, organism-based
Procedure, shortened: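 Immature CD-IGS rats given compound orally for 3 days without ethynyl estradiol (agonist mode); on day 4, 24 h after dosing, uterus removed and weighed; wet weight normalized to total body weight.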

[10] = Clearance in mouse at 3 mg/kg, iv; assay type: ADME, organism-based; settings: in vivo; procedure, shortened: as §1
[11] = Volume of distribution at steady state in mouse at 3 mg/kg, iv; assay type: ADME, organism-based; settings: in vivo, read-out: Vdss; procedure, shortened: as §1
[12] = Half life in mouse at 3 mg/kg, iv; assay type: ADME, organism-based; settings: in vivo; procedure, shortened: as §1
[13] = Cmax in mouse at 10 mg/kg, po; assay type: ADME, organism-based; set-up: dose 10 mg/kg, route oral; settings: in vivo; procedure, shortened: as §1
[14] = AUC (0 to infinity) in mouse at 10 mg/kg, po; assay type: ADME, organism-based; set-up: dose 10 mg/kg, route oral, time infinity; settings: in vivo
[15] = Oral bioavailability in mouse at 10 mg/kg; assay type: ADME, organism-based; settings: in vivo; procedure, shortened: as §1
[16] = Clearance in rat at 3 mg/kg, iv; assay type: ADME, organism-based; settings: in vivo; procedure, shortened: as §1
[17] = Volume of distribution at steady state in rat at 3 mg/kg, iv; assay type: ADME, organism-based; settings: in vivo, read-out: Vdss; procedure, shortened: as §1
[18] = Half life in rat at 3 mg/kg, iv; assay type: ADME, organism-based; settings: in vivo; procedure, shortened: as §1
[19] = Cmax in rat at 10 mg/kg, po; assay type: ADME, organism-based; set-up: dose 10 mg/kg, route oral; settings: in vivo; procedure, shortened: as §1
[20] = AUC (0 to infinity) in rat at 10 mg/kg, po; assay type: ADME, organism-based; set-up: dose 10 mg/kg, route oral, time infinity; settings: in vivo
[21] = Oral bioavailability in rat at 10 mg/kg; assay type: ADME, organism-based; settings: in vivo; procedure, shortened: as §1
[22] = tested on: MCF7; assay: Antitumor activity against human MCF7 cells xenografted in nu/nu mouse model of tamoxifen-sensitive breast cancer xenograft implanted with 17beta-estradiol time release pellets assessed as reduction tumor volume at 6 mg/kg, po qd for 4 weeks; assay type: functional, organism-based
[23] = tested on: MCF7; assay: Antitumor activity against human MCF7 cells xenografted in nu/nu mouse model of tamoxifen-resistant breast cancer xenograft implanted with 17beta-estradiol time release pellets assessed as reduction tumor volume at 60 mg/kg, po qd for 4 weeks; assay type: functional, organism-based
Procedure, shortened: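 Female nu/nu mice with 0.72 mg 60-day 17β-estradiol pellets bearing MCF-7 tumors, pretreated with oral tamoxifen citrate; at ~150-250 mm3 (mean 200 mm3) randomized, tamoxifen stopped, then dosed daily for 4 weeks; tumor volume (length x width2/2) and body weight twice weekly.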

[24] = AUC in human MCF7 cells xenografted nu/nu mouse implanted with 17beta-estradiol time release pellets dosed orally once daily for 4 weeks; assay type: ADME, organism-based; settings: in vivo, po

Compound	IC50 [1] [nM]	IC50 [2] [nM]	AUC [3] [ng·h/mL]	also measured
CC1=C(c2cccc(C#N)c2)C(c2ccc(OC[C@H](C)N3CC[C@@H](C)C3)cc2)Oc2ccc(O)cc21 (stereo partly specified)	0.7	2.6	–	–
CC1=C(c2cccc(F)c2)C(c2ccc(OC[C@H](C)N3CC[C@@H](C)C3)cc2)Oc2ccc(O)cc21 (stereo partly specified)	0.5	1	350	–
CC1=C(c2cccc(O)c2)C(c2ccc(OCCN3CC[C@@H](C)C3)cc2)Oc2ccc(O)cc21 (stereo partly specified)	0.4	0.2	–	–
Oc1ccc([C@H]2Sc3ccc(O)cc3O[C@H]2c2ccc(OCCN3CCCCC3)cc2)cc1	–	–	–	clearance [5]: 154 mL/min/kg; bioavailability [6]: 0%
CC1=C(c2ccccc2)C(c2ccc(OC[C@H](C)N3CC[C@@H](C)C3)cc2)Oc2ccc(O)cc21 (stereo partly specified)	0.4	0.4	1000	–
CC1=C(c2cccc(O)c2)C(c2ccc(OCCN3CC(C)C3)cc2)Oc2ccc(O)cc21 (stereo unspecified)	–	–	–	IC50 ([1]; mcf7): 0.3 nM
CC1=C(c2cccc(O)c2)C(c2ccc(OC[C@@H](C)N3CC[C@H](C)C3)cc2)Oc2ccc(O)cc21 (stereo partly specified)	0.2	0.2	–	–
CC1=C(c2cccc(O)c2)C(c2ccc(OC[C@H](C)N3CC[C@H](C)C3)cc2)Oc2ccc(O)cc21 (stereo partly specified)	0.2	0.2	–	–
CC1=C(c2cccc(O)c2)C(c2ccc(OC[C@H](C)N3CC[C@@H](C)C3)cc2)Oc2ccc(O)cc21 (stereo partly specified)	0.2	0.2	590	IC50 [7]: 5.1 nM; inhibition (INH) [4]: 99%; inhibition (INH) [8]: 111%; Activity [9]: Active; clearance [10]: 38 mL/min/kg; Vd [11]: 6.2 L/kg; half-life [12]: 3.6 h; Cmax [13]: 100 ng/mL; AUC(0-inf) [14]: 590 ng·h/mL; bioavailability [15]: 13%; clearance [16]: 33 mL/min/kg; Vd [17]: 8 L/kg; half-life [18]: 2.9 h; Cmax [19]: 140 ng/mL; AUC(0-inf) [20]: 930 ng·h/mL; bioavailability [21]: 18%; Activity [22]: Active; Activity [23]: Active; AUC at 672 h [24]: 4600 ng·h/mL

The next lines start with results.

IC50 [1] [nM]	IC50 [2] [nM]	AUC [3] [ng·h/mL]	Compound	also measured
0.4	0.3	–	CC1=C(c2cccc(O)c2)C(c2ccc(OCCN3CCCC3)cc2)Oc2ccc(O)cc21 (stereo unspecified)	–
–	–	90	CC1=C(c2ccc(O)cc2)[C@H](c2ccc(OCCN3CCCCC3)cc2)Oc2cc(O)ccc21 [ACOLBIFENE]	–
0.3	0.2	–	CC1=C(c2cccc(O)c2)C(c2ccc(OCCN3CCC3)cc2)Oc2ccc(O)cc21 (stereo unspecified)	–
0.1	0.1	460	CC1=C(c2ccc(O)cc2)C(c2ccc(OC[C@H](C)N3CC[C@@H](C)C3)cc2)Oc2ccc(O)cc21 (stereo partly specified)	inhibition (INH) [4]: 113%
0.2	0.2	–	CC1=C(c2cccc(O)c2)C(c2ccc(OCCN3CCC(C)CC3)cc2)Oc2ccc(O)cc21 (stereo unspecified)	–
0.3	0.2	120	CC1=C(c2ccc(O)cc2)C(c2ccc(OC[C@H](C)N3CC[C@@H](C)C3)cc2)Oc2cc(O)ccc21 (stereo partly specified)	–
0.2	0.3	50	CC1=C(c2cccc(O)c2)C(c2ccc(OC[C@H](C)N3CC[C@@H](C)C3)cc2)Oc2cc(O)ccc21 (stereo partly specified)	–
